For experiment [1], the system named is AoiQ-FDH. Description: flavin reductase activity, NADH consumption. It counts as biochemical, Aspergillus oryzae. The settings on record: no flavin reductase added; copurified FAD. The gist of the method: (§1)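 Enzyme is the FDH domain of AoiQ, expressed as a standalone protein apart from its methyltransferase domain. Flavin reductase activity was followed by consumption of NADH or NADPH, with no exogenous flavin reductase added. Steady-state KM, kcat and kcat/KM were reported for each nicotinamide cofactor.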

Experiment [2] has as its system AoiQ-FDH. Description: flavin reductase activity, NADPH consumption. The settings on record: no flavin reductase added; copurified FAD. It counts as biochemical, Aspergillus oryzae. The gist of the method:
as §1

The source of these data is PMC8434754 (Journal of the American Chemical Society, 2021).

The term Km denotes the concentration of substrate that gives half-maximal velocity. With `NC(=O)C1=CN([C@@H]2O[C@H](COP(=O)(O)OP(=O)(O)OC[C@H]3O[C@@H](n4cnc5c(N)ncnc54)[C@H](O)[C@@H]3O)[C@@H](O)[C@H]2O)C=CC1` [NADH], the Km with AoiQ-FDH [1] was determined as 43.5 ± 3.6 µM.
As for `NC(=O)C1=CN([C@@H]2O[C@H](COP(=O)(O)OP(=O)(O)OC[C@H]3O[C@@H](n4cnc5c(N)ncnc54)[C@H](OP(=O)(O)O)[C@@H]3O)[C@@H](O)[C@H]2O)C=CC1` [NADPH], in the experiment with AoiQ-FDH [2], the Km was found to be 30.5 ± 6 µM.
